Laboratory results taken from ChEMBL document CHEMBL3351532, “In vitro antiplasmodial and cytotoxic activities of asymmetrical pyridinium derivatives” (Eur J Med Chem, 2014).

Experiments:
Plasmodium falciparum = test: Antiplasmodial activity against Plasmodium falciparum 3D7 infected in human erythrocytes assessed as parasite growth inhibition after 72 hrs by SYBR Green I dye based fluorescence assay; type: functional, organism-based; conditions: 3D7, 72 h
How it was run: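 P. falciparum 3D7, sorbitol-synchronized, in O+ human erythrocytes at 5% hematocrit and 0.5% parasitemia. Medium: RPMI 1640 with 2% human serum, 0.5% Albumax II and 0.2% NaHCO3, at 37 °C in 5% CO2. Triplicate serial dilutions, 0.001% final DMSO, 80 nM chloroquine as positive control, 72 h. SYBR Green I lysis for 1 h in the dark (ex 485/em 530 nm). IC50 by nonlinear regression of counts against log concentration.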

[1] = Selectivity index, ratio of CC50 for rat L6 cells to IC50 for Plasmodium falciparum 3D7; type: functional
[2] = Cytotoxicity against rat L6 cells after 72 hrs by alamar blue assay; type: cell-based
How it was run: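 Rat L6 skeletal myoblasts plated at 50,000 cells/well in RPMI 1640 with L-glutamine and 10% FBS, left to adhere 3 h, then exposed to serial dilutions for 72 h. Alamar Blue added for 2 h at 37 °C, fluorescence read at ex 536/em 588 nm. TC50 taken as the concentration halving fluorescence relative to inhibitor-free wells.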

Work on `c1ccc(CSc2ncnc3c2ncn3Cc2ccc(CCc3ccc(C[n+]4ccc(N5CCCC5)cc4)cc3)cc2)cc1` yielded an IC50 (Plasmodium falciparum) of 0.149 µM.
`CN(C)c1cc[n+](Cc2ccc(CCc3ccc(Cn4cnc5c(SCc6ccccc6)ncnc54)cc3)cc2)cc1` showed an IC50 (Plasmodium falciparum) of 0.092 µM.
`CN(C)c1cc[n+](Cc2ccc(CCCCc3ccc(C[n+]4ccc(N(C)c5ccc(Cl)cc5)cc4)cc3)cc2)cc1` showed an IC50 (Plasmodium falciparum) of 0.045 µM.
In the case of `CN(C)c1cc[n+](Cc2ccc(C[n+]3ccc(N(C)c4ccc(Cl)cc4)cc3)cc2)cc1`, the IC50 (Plasmodium falciparum) is reported as 0.066 µM.
Compound `Nc1ncnc2c1ncn2Cc1ccc(CCc2ccc(C[n+]3ccc(N4CCCC4)cc3)cc2)cc1` has an IC50 (Plasmodium falciparum) of 0.093 µM.
With `CN(C)c1cc[n+](Cc2ccc(CCc3ccc(C[n+]4ccc(N(C)c5ccc(Cl)cc5)cc4)cc3)cc2)cc1.[Br-].[Br-]` the “Ratio CC50/IC50” value [1] was 28.6, the IC50 (Plasmodium falciparum) was 0.005 µM and the CC50 at 72 h [2] was 0.1 mg/L.
With `CN(C)c1cc[n+](Cc2ccc(CCCCc3ccc(Cn4cnc5c(N)ncnc54)cc3)cc2)cc1` the IC50 (Plasmodium falciparum) was 0.162 µM.
For `CN(C)c1cc[n+](Cc2ccc(-c3ccc(Cn4cnc(N)c5ncnc4-5)cc3)cc2)cc1`, the IC50 (Plasmodium falciparum) was 0.949 µM.
`CN(C)c1cc[n+](Cc2ccc(C[n+]3ccc(N4CCCC4)cc3)cc2)cc1` showed an IC50 (Plasmodium falciparum) of 0.094 µM.
With `c1ccc(CSc2ncnc3c2ncn3Cc2ccc(C[n+]3ccc(N4CCCC4)cc3)cc2)cc1` the IC50 (Plasmodium falciparum) was 0.411 µM.
With `Nc1ncn(Cc2ccc(CCCCc3ccc(C[n+]4ccc(N5CCCC5)cc4)cc3)cc2)c2ncnc1-2` the IC50 (Plasmodium falciparum) was 0.084 µM.
Work on `c1ccc(CSc2ncnc3c2ncn3Cc2ccc(CCCCc3ccc(C[n+]4ccc(N5CCCC5)cc4)cc3)cc2)cc1` yielded an IC50 (Plasmodium falciparum) of 0.054 µM.
Work on `CN(C)c1cc[n+](Cc2ccc(CCCCc3ccc(Cn4cnc5c(SCc6ccccc6)ncnc54)cc3)cc2)cc1` yielded an IC50 (Plasmodium falciparum) of 0.5 µM.
In the case of `Nc1ncnc2c1ncn2Cc1ccc(C[n+]2ccc(N3CCCC3)cc2)cc1`, the IC50 (Plasmodium falciparum) is reported as 6.43 µM.
For `CN(c1ccc(Cl)cc1)c1cc[n+](Cc2ccc(CCCCc3ccc(C[n+]4ccc(N5CCCC5)cc4)cc3)cc2)cc1`, the IC50 (Plasmodium falciparum) was 0.037 µM.
`CN(C)c1cc[n+](Cc2ccc(CCCCc3ccc(Cn4cnc(N)c5ncnc4-5)cc3)cc2)cc1` gave an IC50 (Plasmodium falciparum) of 0.93 µM.
`CN(C)c1cc[n+](Cc2ccc(Cn3cnc4c(N)ncnc43)cc2)cc1` showed an IC50 (Plasmodium falciparum) of 14.3 µM.
Compound `CN(C)c1cc[n+](Cc2ccc(-c3ccc(Cn4cnc5c(SCc6ccccc6)ncnc54)cc3)cc2)cc1` has an IC50 (Plasmodium falciparum) of 3.22 µM.
`Nc1ncnc2c1ncn2Cc1ccc(-c2ccc(C[n+]3ccc(N4CCCC4)cc3)cc2)cc1` gave an IC50 (Plasmodium falciparum) of 0.191 µM.
Work on `c1ccc(CSc2ncnc3c2ncn3Cc2ccc(-c3ccc(C[n+]4ccc(N5CCCC5)cc4)cc3)cc2)cc1` yielded an IC50 (Plasmodium falciparum) of 0.119 µM.
`Nc1ncn(Cc2ccc(CCc3ccc(C[n+]4ccc(N5CCCC5)cc4)cc3)cc2)c2ncnc1-2` gave an IC50 (Plasmodium falciparum) of 0.21 µM.
In the case of `CN(C)c1cc[n+](Cc2ccc(-c3ccc(C[n+]4ccc(N5CCCC5)cc4)cc3)cc2)cc1.[Br-].[Br-]`, the “Ratio CC50/IC50” value [1] is reported as 3187.5, the IC50 (Plasmodium falciparum) is reported as 0.003 µM and the CC50 at 72 h [2] is reported as 5.1 mg/L.
With `CN(c1ccc(Cl)cc1)c1cc[n+](Cc2ccc(C[n+]3ccc(N4CCCC4)cc3)cc2)cc1` the IC50 (Plasmodium falciparum) was 0.092 µM.
`CN(c1ccc(Cl)cc1)c1cc[n+](Cc2ccc(CCc3ccc(C[n+]4ccc(N5CCCC5)cc4)cc3)cc2)cc1` showed an IC50 (Plasmodium falciparum) of 0.031 µM.
With `CN(C)c1cc[n+](Cc2ccc(CCCCc3ccc(C[n+]4ccc(N5CCCC5)cc4)cc3)cc2)cc1.[Br-].[Br-]` the “Ratio CC50/IC50” value [1] was 8.6, the IC50 (Plasmodium falciparum) was 0.002 µM and the CC50 at 72 h [2] was 0.012 mg/L.
`Nc1ncnc2c1ncn2Cc1ccc(CCCCc2ccc(C[n+]3ccc(N4CCCC4)cc3)cc2)cc1` showed an IC50 (Plasmodium falciparum) of 0.46 µM.
In the case of `CN(C)c1cc[n+](Cc2ccc(CCc3ccc(C[n+]4ccc(N5CCCC5)cc4)cc3)cc2)cc1.[Br-].[Br-]`, the “Ratio CC50/IC50” value [1] is reported as 58.6, the IC50 (Plasmodium falciparum) is reported as 0.003 µM and the CC50 at 72 h [2] is reported as 0.123 mg/L.
In the case of `CN(C)c1cc[n+](Cc2ccc(-c3ccc(Cn4cnc5c(N)ncnc54)cc3)cc2)cc1`, the IC50 (Plasmodium falciparum) is reported as 4.84 µM.
`CN(C)c1cc[n+](Cc2ccc(CCc3ccc(Cn4cnc5c(N)ncnc54)cc3)cc2)cc1` gave an IC50 (Plasmodium falciparum) of 0.191 µM.
In the case of `CN(C)c1cc[n+](Cc2ccc(-c3ccc(C[n+]4ccc(N(C)c5ccc(Cl)cc5)cc4)cc3)cc2)cc1.[Br-].[Br-]`, the “Ratio CC50/IC50” value [1] is reported as 24.4, the IC50 (Plasmodium falciparum) is reported as 0.007 µM and the CC50 at 72 h [2] is reported as 0.122 mg/L.
In the case of `CN(c1ccc(Cl)cc1)c1cc[n+](Cc2ccc(-c3ccc(C[n+]4ccc(N5CCCC5)cc4)cc3)cc2)cc1`, the IC50 (Plasmodium falciparum) is reported as 0.038 µM.
In the case of `CN(C)c1cc[n+](Cc2ccc(Cn3cnc(N)c4ncnc3-4)cc2)cc1`, the IC50 (Plasmodium falciparum) is reported as > 22.7 µM.
Work on `CN(C)c1cc[n+](Cc2ccc(Cn3cnc4c(SCc5ccccc5)ncnc43)cc2)cc1` yielded an IC50 (Plasmodium falciparum) of 0.122 µM.
